Experimental data of several laboratories.
Protocols differ between the studies behind these lines.
FLT3 ITD: Receptor-type tyrosine-protein kinase FLT3 (FLT3, Homo sapiens, UniProt P36888, ITD)
CSNK1D: Casein kinase I isoform delta (CSNK1D, Homo sapiens, UniProt P48730)
PLCD1: 1-phosphatidylinositol 4,5-bisphosphate phosphodiesterase delta-1 (PLCD1, Homo sapiens, UniProt P51178)
HTR2B: 5-hydroxytryptamine receptor 2B (HTR2B, Homo sapiens, UniProt P41595)

| SMILES | target | observed | mode | method | notes | quantity | value |
| --- | --- | --- | --- | --- | --- | --- | --- |
| Cc1n[nH]c2ccc3nc(-c4ccc(C(=O)NCCN(C)C)cn4)c4c(c3c12)CCCCC4 | FLT3 ITD | enzyme activity | inhibitor | – | – | IC50 | 0.419 µM |
| c1cc(CN2CCCNCCNCCCNCC2)ccc1CN1CCCNCCNCCCNCC1 | CSNK1D | binding | – | SPR | – | Kd | > 50 µM |
| Cc1n[nH]c2ccc3nc(-c4ccc(C(=O)NCCN(C)C)cc4F)c4c(c3c12)CCCC4 | Receptor-type tyrosine-protein kinase FLT3 (FLT3, Homo sapiens, UniProt P36888, F691L) | enzyme activity | inhibitor | – | – | IC50 | 0.072 µM |
| CCOc1ccc(C(=O)CC(SCc2ccccc2)C(=O)O)cc1 (centres unmarked) | PLCD1 | ligand displacement | – | FP | – | Ki | > 1000 µM |
| Cc1n[nH]c2ccc3nc(-c4ccc(C(=O)N(C)CCN(C)C)cc4)c4c(c3c12)CCC(F)(F)C4 | FLT3 ITD | enzyme activity | inhibitor | – | – | IC50 | > 1 µM |
| COc1cc2c3c(c1OC)-c1c(OC)ccc(N4CCOCC4)c1CC3N(C)CC2 (centres unmarked) | HTR2B | ligand displacement | – | radioligand | – | Ki | 0.773 µM |
| N#Cc1ccccc1C#CCO | CSNK1D | binding | – | SPR | – | Kd | > 50 µM |
| COCCNC(=O)c1ccc(-c2nc3ccc4[nH]ncc4c3c3c2CCCC3)cc1 | FLT3 ITD | enzyme activity | inhibitor | – | – | IC50 | 0.664 µM |
| COc1cc2c3c(c1OC)-c1c(OC)ccc(-c4ccc(C#N)cc4)c1CC3N(C)CC2 (centres unmarked) | HTR2B | ligand displacement | – | radioligand | – | Ki | 0.856 µM |
| CCOC(=O)c1cc(-c2ccc(OCC)cc2)oc1-c1ccc(Cl)cc1 | PLCD1 | ligand displacement | – | FP | – | Ki | > 100 µM |
| CN(C)CCNC(=O)c1ccc(-c2nc3ccc4[nH]ncc4c3c3c2CCCCC3)c(F)c1 | Receptor-type tyrosine-protein kinase FLT3 (FLT3, Homo sapiens, UniProt P36888, D835Y) | enzyme activity | inhibitor | – | – | IC50 | 0.007 µM |
| O=C(NC1CCCCC1)C(=O)c1c[nH]c2ccccc12 | CSNK1D | binding | – | SPR | – | Kd | 5.7 µM |
| CCOc1ccc(C(=O)CC(SCc2ccc(F)cc2)C(=O)O)cc1 (centres unmarked) | PLCD1 | ligand displacement | – | FP | – | Ki | > 1000 µM |
| CN(C)C(=O)c1cc2cnc(Nc3ccc(C(=O)NCCCCCCOc4cccc5c4C(=O)N(C4CCC(=O)NC4=O)C5=O)cc3)nc2n1C1CCCC1 (centres unmarked) | Aurora kinase C (AURKC, Homo sapiens, UniProt Q9UQB9) | binding | – | competition with immobilised ligand | – | Kd | < 0.2 µM |
| COCc1n[nH]c(N)c1-c1ccc(Cl)cc1 | CSNK1D | binding | – | SPR | – | Kd | > 50 µM |
| O=C(NCC1CC1)c1ccc(-c2nc3ccc4[nH]ncc4c3c3c2CCCC3)cc1 | FLT3 ITD | enzyme activity | inhibitor | – | – | IC50 | > 1 µM |
| COc1cc2c3c(c1OC)-c1c(OC)ccc(O)c1CC3N(C)CC2 (centres unmarked) | HTR2B | ligand displacement | – | radioligand | – | Ki | 1.42 µM |
| CN(C)CCN(C)C(=O)c1ccc(-c2nc3ccc4[nH]ncc4c3c3c2CCCCC3)cc1 | FLT3 ITD | enzyme activity | inhibitor | – | – | IC50 | > 1 µM |
| CCOc1ccc(C(=O)CC(SCc2ccc(Cl)cc2)C(=O)O)cc1OCC (centres unmarked) | PLCD1 | ligand displacement | – | FP | – | Ki | > 1000 µM |
| Oc1ccc(C2CNCCN2)cc1 (centres unmarked) | CSNK1D | binding | – | SPR | – | Kd | > 50 µM |
| CN(C)CCNC(=O)c1ccc(-c2nc3ccc4[nH]ncc4c3c3c2CCCC3)cc1 | FLT3 ITD | enzyme activity | inhibitor | – | – | IC50 | 0.086 µM |
| CCOc1ccc(-c2cc(C(=O)O)c(-c3ccc(Cl)cc3)o2)cc1 | PLCD1 | ligand displacement | – | FP | – | Ki | > 100 µM |
| CNc1cncc(Cl)n1 | CSNK1D | binding | – | SPR | – | Kd | > 50 µM |
| CCOc1ccc(C(=O)CC(SCc2ccc(Cl)cc2)C(=O)OC)cc1 (centres unmarked) | PLCD1 | ligand displacement | – | FP | – | Ki | > 1000 µM |
| c1ccc(-c2oc3ncnc(NCCCN4CCOCC4)c3c2-c2ccccc2)cc1 | CSNK1D | binding | – | SPR | – | Kd | > 50 µM |
| COc1ccc(C(=O)CC(SCc2ccc(Cl)cc2)C(=O)O)cc1 (centres unmarked) | PLCD1 | ligand displacement | – | FP | – | Ki | > 1000 µM |
| Brc1cnc2nccnc2c1 | CSNK1D | binding | – | SPR | – | Kd | > 50 µM |
| CCOc1ccc(C(=O)CC(SCc2ccc(Br)cc2)C(=O)O)cc1 (centres unmarked) | PLCD1 | ligand displacement | – | FP | – | Ki | > 1000 µM |
| CCCNC(=O)c1ccc2c3c1C(CC(F)(F)F)CN3CCNC2 (racemic) | HTR2B | ligand displacement | – | radioligand | cell membranes | Ki | 2.25 µM |
